An excerpt weighted towards active compounds, which were near 6.4% of everything screened.
Jurkat tox 60K – cytotoxic compounds reducing Jurkat cell viability; Jurkat E6.1 viability, ATP luminescence, 48 h; inhibition, % at 4 µM; 56,000 tested, 1.2% active; AID 463;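 active = inhibition above the mean inhibition of all tested compounds plus 3 SD, cut at about 28% in these data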
Ecoli WT expand – blocks growth of wild type E. coli BW25113. OD600 absorbance. growth inhibition, % at 100 µM. 98,000 tested, 0.15% active. AID 710;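 active = growth inhibition above about 50% at one test dose, limit read from the data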;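 also: growth measured after 20 h incubation at 37 °C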
Lung fibro prol – blocks proliferation of human lung fibroblasts; LL 47 human lung fibroblast viability, ATP luminescence; stronger effect = lower value; AID 719; 85,000 tested, 1.1% active; viability, % at 10 µM;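 active = viability at or below 50% in the single dose screen; inactive = viability above 50%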;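 also: compound exposure lasted 72 h before the ATP readout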
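Times – overnight cell rest, 72 h compound treatment at 37 °C · Test system – human lung fibroblast line LL 47, low passage · Amount – 1,150 cells in each well · Controls – cell-only wells, no compound · Doses – 0.1% DMSO in all compound wells · Measured by – CellTiter-Glo luminescence · Buffer or medium – IMEM plus 15% FBS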
H69AR inhibit – growth inhibitors of human H69AR lung tumor cells. viability, % at 10 µM. 85,000 tested, 6% active. H69AR lung tumor viability, ATP luminescence, 72 h; stronger effect = lower value;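 active = viability at or below 40%; inactive = viability above 40%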;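 also: multidrug resistant small cell line overexpressing MRP-1 efflux transporter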
HUVEC inhibit – blocks proliferation of human endothelial cells. HUVEC proliferation, CellTiter-Glo luminescence, 72 h; stronger effect = lower value. viability, % at 10 µM (by protocol). 86,000 tested, 1.1% active. AID 648;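 active = viability at or below 30%; inactive = viability above 30%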
tolC growth inh – blocks growth of E. coli BW25113 tolC mutant; OD615; 65,000 tested, 2.2% active; AID 573; growth inhibition, % at 10 µM (by protocol);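 active = growth inhibition at or above a cutoff equal to the mean over every tested compound plus 3 SD, cut at about 60% in these data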;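 also: growth measured after 20 h incubation at 37 °C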
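Test system – E. coli BW25113 ΔtolC::kan, tolC deletion mutant strain · Detection – OD at 615 nm · Buffer or medium – LB with kanamycin 50 µg/mL · Times – 20 h compound exposure of bacteria at 37 °C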
Each line names hits and unclear results; the compound was inactive in the other large screens.

COc1ccc(OC)c(N(CC(=O)Nc2ccc3c(c2)OCCO3)S(C)(=O)=O)c1	none
O=C(O)C1CC=CCC1C(=O)Nc1ccc(S(=O)(=O)N2CCCc3ccccc32)cc1 (configuration not stated)	Jurkat tox 60K 35.1, tolC growth inh 61.0
O=C(Nc1ccc(Br)cn1)c1ccc2nccnc2c1	H69AR inhibit 34 (no result: Ecoli WT expand)
COc1cccc(C2=NOC(C(=O)NCc3ccccc3)C2)c1 (configuration not stated)	H69AR inhibit 26
Cc1cc(C)nc(NCCCc2ccccc2)n1	none
CCCN(CCO)Cc1cccc(Br)c1	Lung fibro prol 38
CC1=CC(C)C2(CO)COC(c3ccccc3O)C1C2C (configuration not stated)	none (no result: Jurkat tox 60K, tolC growth inh)
CCSc1nc(-c2ccc(OC)cc2)cc(-c2ccccc2)c1C#N	none (no result: Jurkat tox 60K, tolC growth inh)
COc1ccc(CCNC(=O)C2CCN(S(=O)(=O)N3CC(C)CC(C)C3)CC2)cc1OC (configuration not stated)	none
C=CCNC(=O)C1CC(=O)N(c2ccc(OCC(=O)Nc3ccc(Cl)c(C(F)(F)F)c3)cc2)C1 (configuration not stated)	H69AR inhibit 13.8 (no result: Jurkat tox 60K, tolC growth inh)
CCOc1ccc(C2CC(=O)NC3=C2C(=O)CCC3)cc1 (configuration not stated)	none
CCn1cnc2c1c(=O)n(CC(=O)Nc1ccc3c(c1)OC(F)(F)O3)c(=O)n2Cc1ccccc1	H69AR inhibit 32 (no result: Jurkat tox 60K, tolC growth inh)
O=C(Cc1ccc(F)cc1)c1ccc(O)cc1O	none (no result: Jurkat tox 60K, tolC growth inh)
CCOC(=O)c1cnc2sc3c(n2c1=O)CCCC3	none
CCn1c(Cc2ccccc2)nnc1SCC(=O)Nc1ccc(OC)cc1	none (no result: Jurkat tox 60K, Ecoli WT expand, tolC growth inh)
Cc1cc2nc(-c3ccc(SCC(=O)N4CCOCC4)nc3)[nH]c2cc1C	H69AR inhibit 28.2 (no result: Jurkat tox 60K)
O=C1CC(c2ccccc2)n2nc(NC(=O)c3ccccn3)nc2N1 (configuration not stated)	H69AR inhibit 29
CCN(CC)CCNS(=O)(=O)c1ccc(OC)c(Br)c1	none (no result: Jurkat tox 60K, Lung fibro prol, H69AR inhibit, HUVEC inhibit, tolC growth inh)
c1ccc(Nc2nc(-c3ccccn3)cs2)cc1	H69AR inhibit 37 (no result: Jurkat tox 60K, tolC growth inh)
CCOc1ccc2nc(-c3ccccc3)[nH]c2c1	Jurkat tox 60K 76, H69AR inhibit 24
COc1cc(-c2nnc(-c3ccc(N4CCOCC4)cc3)o2)cc(OC)c1OC	H69AR inhibit 17
COC(=O)c1ccc(Oc2nc(N3CCCCC3)nc(N3CCOCC3)n2)cc1	tolC growth inh 65.7
COc1cc(C2C(C#N)=C(N)Oc3cc(O)ccc32)cc(OC)c1OC (configuration not stated)	Lung fibro prol 47.2, H69AR inhibit 27.5 (no result: Jurkat tox 60K, tolC growth inh)
CCCSc1nnc(Sc2nnnn2-c2ccccc2)s1	Jurkat tox 60K 98.5, H69AR inhibit 5.4, HUVEC inhibit 7.6
CC1(C)C=Cc2c(c3ccccc3[nH]c2=O)O1	none
COCCNC(=O)C1CC(c2cccc(OC)c2)=NO1 (configuration not stated)	none
Nc1[nH]n2c(=O)c3c(nc2c1N=Nc1ccc(Cl)cc1)CCCC3	none (no result: Jurkat tox 60K, Lung fibro prol, H69AR inhibit, HUVEC inhibit, tolC growth inh)
Cc1nn(C)c(C)c1CNC(=O)c1nn2c(c1Cl)NC(c1cccs1)CC2C(F)(F)F (configuration not stated)	Jurkat tox 60K 40.6 (no result: Lung fibro prol, H69AR inhibit, HUVEC inhibit)
O=C(Nc1ccc(Cl)c(Cl)c1)OCCNC(=O)c1cccc(Cl)c1	none (no result: Jurkat tox 60K, tolC growth inh)
CCOC(=O)CNC(=O)CNC(=O)c1ccc(OCC(C)C)cc1	none (no result: Jurkat tox 60K)
CCOc1cc2nc(-c3ccc(OC)c(OC)c3)nc(NCCCN3CCOCC3)c2cc1OC	H69AR inhibit 18 (no result: Jurkat tox 60K, tolC growth inh)
O=C(NCc1cccs1)c1nc2c(nnn2Cc2ccccc2Cl)c(=O)[nH]1	Jurkat tox 60K 39.8, Lung fibro prol 34.8, HUVEC inhibit 24.1
Cc1ccc(-n2c3c(cc(C(=O)NCc4ccco4)c2=O)C(=O)CC(C)(C)C3)cc1	none
CCC(=O)NC(Nc1ncc(C)s1)(C(=O)OC)C(F)(F)F (configuration not stated)	none (no result: Jurkat tox 60K, Ecoli WT expand, tolC growth inh)
CCOc1cc2[nH]c(=O)n(CCCCC(=O)NCc3ccco3)c(=O)c2cc1OCC	none (no result: Lung fibro prol, H69AR inhibit, HUVEC inhibit)
CC(C)Cn1c(-c2ccc(C#N)cc2)nc2c1c(=O)[nH]c(=O)n2CC(C)C	none (no result: Jurkat tox 60K, tolC growth inh)
COc1ccc(-n2c(COc3ccccc3)nnc2SCc2ccc(C#N)cc2)cc1	tolC growth inh 63
COc1ccc2[nH]c3c(=O)n(CCCCC(=O)NCCN4CCCC4)c(=S)[nH]c3c2c1	tolC growth inh 60.6
CC(=O)c1cc(F)c(N2CCN(C(=O)c3ccco3)CC2)cc1C	none
COC(=O)/C(=C\Nc1ccc(Cl)cc1Cl)NC(=O)c1ccccc1	none (no result: Jurkat tox 60K, tolC growth inh)
COCCOC(=O)C1=C(C)NC(SCC(=O)NC(C)(C)C)=C(C#N)C1c1ccco1 (configuration not stated)	none (no result: Jurkat tox 60K)
CCC1=NC(c2ccccc2OC)N(O)C1(C)C (configuration not stated)	none
Cc1cc(C)n(-c2nc(NCCO)c3c4c(sc3n2)CCCC4)n1	H69AR inhibit 11
CC(C)CC(=O)N1CCN(S(=O)(=O)c2ccc3ccccc3c2)CC1	none (no result: Jurkat tox 60K, tolC growth inh)
C=CCn1c(COc2cccc3ccc(C)nc23)nnc1SCC(N)=O	none
CCOC(=O)c1c(-c2ccccc2)oc2cc(CN(C)C)c(O)c(CN(C)C)c12	H69AR inhibit 10, HUVEC inhibit 9.3 (no result: Jurkat tox 60K, Ecoli WT expand, tolC growth inh)
CCOc1ccc(-c2nnn(CC(=O)NCc3ccco3)n2)cc1OCC	none (no result: Jurkat tox 60K, Ecoli WT expand, tolC growth inh)
CCOC(=O)c1c(NC(=O)c2ccccc2Br)sc2c1CCc1ccccc1-2	none (no result: Jurkat tox 60K, tolC growth inh)
Cc1sc(NC(=O)c2ccco2)c(CN2CCN(c3ccc(F)cc3)CC2)c1C	none (no result: Jurkat tox 60K, Lung fibro prol, H69AR inhibit, HUVEC inhibit, tolC growth inh)
Cc1nn(-c2ccccc2)c2sc(-c3n[nH]c(=S)o3)cc12	tolC growth inh 78 (no result: Lung fibro prol, H69AR inhibit, HUVEC inhibit)
Cn1c(=O)c2c(nc(NCc3ccc4c(c3)OCO4)n2Cc2ccccc2Cl)n(C)c1=O	H69AR inhibit 38 (no result: Jurkat tox 60K)
COc1ccc(CCNc2nc(C)nc3c2oc2ccccc23)cc1OC	none (no result: Jurkat tox 60K, tolC growth inh)
N=c1n(CCN2CCOCC2)c2ccccc2n1CC(=O)c1ccc(Cl)c(Cl)c1	H69AR inhibit 0.9, tolC growth inh 80
CCOC(=O)c1ccc(Nc2nnc(C(C)(C)C)c(=O)[nH]2)cc1	H69AR inhibit 2.6 (no result: Jurkat tox 60K)
COc1ccc(S(=O)(=O)Cc2ccc(C(=O)N3CCN(c4cccc(C)c4C)CC3)o2)cc1	H69AR inhibit 23
COc1ccc(-n2ncc3c(NCCCN4CCOCC4)ncnc32)cc1	none
Cc1ccc2[nH]c(=O)c(CN(CCCN3CCOCC3)C(=O)Nc3cccc(Cl)c3)cc2c1	H69AR inhibit 20, HUVEC inhibit 8.5 (no result: Ecoli WT expand)
C=CCN1C(c2ccc(OCC)cc2)=CS/C1=C(\C#N)c1nnc2n1CCCCC2	H69AR inhibit 33.5
COc1cc2c(=O)n(Cc3ccccc3)c(=O)n(CC(=O)NCC3CCCO3)c2cc1OC (configuration not stated)	none (no result: Jurkat tox 60K, Lung fibro prol, H69AR inhibit, HUVEC inhibit)
Cc1cc(Nc2cccc(C)c2C)n2nc(C)nc2n1	none (no result: Ecoli WT expand)

Screening results as filed in PubChem.
